Tests used:
[1] = tested on: SF-268; experiment: Antiproliferative activity against human SF268 cells by SRB assay; type: functional
Summary of the method: (§1)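 Tested in the NCI in vitro human tumor cell line screen, run by the National Cancer Institute. Each compound was given at five concentrations (100, 10, 1.0, 0.1 and 0.01 μM). GI50 is the drug concentration that reduces growth of treated cells to half that of control cells during drug incubation, judged from the SRB signal.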

[2] = tested on: K562; experiment: Cytotoxicity against human K562 cells; type: cell-based
[3] = tested on: NCI-H322M; experiment: Cytotoxicity against human NCI-H322M cells; type: cell-based
[4] = Antiproliferative activity against human Hs 578T cells by SRB assay; type: functional; summary of the method: as §1
[5] = tested on: NCI-H322M; experiment: Antiproliferative activity against human NCI-H322M cells by SRB assay; type: functional; summary of the method: as §1
[6] = tested on: SF-295; experiment: Cytotoxicity against human SF295 cells; type: cell-based
Summary of the method: (§2)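 Tested in the NCI in vitro disease-oriented human tumour cell line screen, with screening performed by NCI. Growth was read by SRB signal over the drug incubation period at five concentrations: 100, 10, 1.0, 0.1 and 0.01 μM. GI50 is the concentration that reduces growth of treated cells to half that of control cells.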

[7] = tested on: TK-10; experiment: Antiproliferative activity against human TK10 cells by SRB assay; type: functional
Summary of the method: (§3)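 Cell growth was tested in the NIH in vitro disease-oriented human tumor cell line screen, which NCI ran for these compounds. Compounds were tested at five concentrations (100, 10, 1.0, 0.1 and 0.01 μM), and growth was read by SRB signal. GI50 is the drug concentration that reduces growth of treated cells to half that of control cells during drug incubation.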

[8] = tested on: OVCAR-8; experiment: Antiproliferative activity against human OVCAR8 cells by SRB assay; type: functional; summary of the method: as §1
[9] = tested on: BT-549; experiment: Cytotoxicity against human BT549 cells; type: cell-based
[10] = tested on: OVCAR-5; experiment: Antiproliferative activity against human OVCAR5 cells by SRB assay; type: functional; summary of the method: as §1
[11] = tested on: SNB-75; experiment: Cytotoxicity against human SNB75 cells; type: cell-based
Summary of the method: (§4)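 Screened by NCI in its in vitro disease-oriented human tumour cell line panel. Compounds tested at five concentrations (100, 10, 1.0, 0.1 and 0.01 μM). Growth read by sulforhodamine B (SRB) signal. GI50 is the concentration reducing growth of treated cells to half that of control cells during the drug incubation.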

[12] = tested on: UACC-62; experiment: Antiproliferative activity against human UACC62 cells by SRB assay; type: functional; summary of the method: as §3
[13] = tested on: SR; experiment: Antiproliferative activity against human SR cells by SRB assay; type: functional; summary of the method: as §3
[14] = tested on: HT-29; experiment: Antiproliferative activity against human HT-29 cells by SRB assay; type: functional; summary of the method: as §1
[15] = tested on: OVCAR-3; experiment: Cytotoxicity against human OVCAR3 cells; type: cell-based; summary of the method: as §2
[16] = tested on: CCRF-CEM; experiment: Cytotoxicity against human CCRF-CEM cells; type: cell-based
[17] = tested on: UO-31; experiment: Cytotoxicity against human UO31 cells; type: cell-based; summary of the method: as §4
[18] = tested on: SF-539; experiment: Antiproliferative activity against human SF539 cells by SRB assay; type: functional; summary of the method: as §1
[19] = tested on: MDA-MB-435; experiment: Cytotoxicity against human MDA-MB-435 cells; type: cell-based
[20] = tested on: KM12; experiment: Antiproliferative activity against human KM12 cells by SRB assay; type: functional; summary of the method: as §1
[21] = tested on: PC-3; experiment: Antiproliferative activity against human PC3 cells by SRB assay; type: functional; summary of the method: as §1
[22] = tested on: OVCAR-4; experiment: Antiproliferative activity against human OVCAR4 cells by SRB assay; type: functional; summary of the method: as §1
[23] = tested on: DU-145; experiment: Antiproliferative activity against human DU145 cells by SRB assay; type: functional; summary of the method: as §1
[24] = tested on: COLO 205; experiment: Cytotoxicity against human COLO205 cells; type: cell-based; summary of the method: as §2
[25] = tested on: 786-0; experiment: Antiproliferative activity against human 786-0 cells by SRB assay; type: functional; summary of the method: as §1
[26] = tested on: EKVX; experiment: Cytotoxicity against human EKVX cells; type: cell-based; summary of the method: as §2
[27] = tested on: NCI-H226; experiment: Antiproliferative activity against human NCI-H226 cells by SRB assay; type: functional; summary of the method: as §1
[28] = tested on: IGROV-1; experiment: Antiproliferative activity against human IGROV1 cells by SRB assay; type: functional; summary of the method: as §1
[29] = tested on: SK-OV-3; experiment: Antiproliferative activity against human SKOV3 cells by SRB assay; type: functional; summary of the method: as §1
[30] = tested on: SW-620; experiment: Cytotoxicity against human SW620 cells; type: cell-based; summary of the method: as §4
[31] = tested on: M14; experiment: Antiproliferative activity against human M14 cells by SRB assay; type: functional; summary of the method: as §1
[32] = tested on: SF-539; experiment: Cytotoxicity against human SF539 cells; type: cell-based; summary of the method: as §2
[33] = tested on: OVCAR-5; experiment: Cytotoxicity against human OVCAR5 cells; type: cell-based; summary of the method: as §2
[34] = tested on: DU-145; experiment: Cytotoxicity against human DU145 cells; type: cell-based; summary of the method: as §2
[35] = tested on: HL-60(TB); experiment: Cytotoxicity against human HL-60(TB) cells; type: cell-based
[36] = tested on: SNB-75; experiment: Antiproliferative activity against human SNB75 cells by SRB assay; type: functional; summary of the method: as §3
[37] = tested on: A549; experiment: Antiproliferative activity against human A549 cells by SRB assay; type: functional; summary of the method: as §1
[38] = tested on: NCI-H23; experiment: Antiproliferative activity against human NCI-H23 cells by SRB assay; type: functional; summary of the method: as §1
[39] = tested on: COLO 205; experiment: Antiproliferative activity against human COLO205 cells by SRB assay; type: functional; summary of the method: as §1
[40] = tested on: U-251; experiment: Cytotoxicity against human U251 cells; type: cell-based; summary of the method: as §4
[41] = tested on: SNB-19; experiment: Antiproliferative activity against human SNB19 cells by SRB assay; type: functional; summary of the method: as §1
[42] = tested on: RXF 393; experiment: Antiproliferative activity against human RXF393 cells by SRB assay; type: functional; summary of the method: as §1
[43] = tested on: MDA-MB-435; experiment: Antiproliferative activity against human MDA-MB-435 cells by SRB assay; type: functional; summary of the method: as §1
[44] = tested on: T47D; experiment: Cytotoxicity against human T47D cells; type: cell-based; summary of the method: as §4
[45] = tested on: A549; experiment: Cytotoxicity against human A549 cells; type: cell-based; summary of the method: as §2
[46] = tested on: CAKI-1; experiment: Antiproliferative activity against human Caki1 cells by SRB assay; type: functional; summary of the method: as §1
[47] = tested on: CAKI-1; experiment: Cytotoxicity against human Caki1 cells; type: cell-based
[48] = tested on: HCT-116; experiment: Antiproliferative activity against human HCT116 cells by SRB assay; type: functional; summary of the method: as §1
[49] = tested on: NCI-H23; experiment: Cytotoxicity against human NCI-H23 cells; type: cell-based
[50] = tested on: RPMI-8226; experiment: Cytotoxicity against human RPMI8226 cells; type: cell-based; summary of the method: as §2
[51] = tested on: RXF 393; experiment: Cytotoxicity against human RXF393 cells; type: cell-based; summary of the method: as §2
[52] = tested on: SN12C; experiment: Cytotoxicity against human SN12C cells; type: cell-based; summary of the method: as §4
[53] = tested on: NCI-H460; experiment: Cytotoxicity against human NCI-H460 cells; type: cell-based
[54] = tested on: CCRF-CEM; experiment: Antiproliferative activity against human CCRF-CEM cells by SRB assay; type: functional; summary of the method: as §1
[55] = tested on: OVCAR-4; experiment: Cytotoxicity against human OVCAR4 cells; type: cell-based
[56] = tested on: MOLT-4; experiment: Cytotoxicity against human MOLT4 cells; type: cell-based
[57] = tested on: NCI-H460; experiment: Antiproliferative activity against human NCI-H460 cells by SRB assay; type: functional; summary of the method: as §1
[58] = tested on: UACC-257; experiment: Cytotoxicity against human UACC257 cells; type: cell-based; summary of the method: as §4
[59] = tested on: HOP-92; experiment: Antiproliferative activity against human HOP92 cells by SRB assay; type: functional; summary of the method: as §1
[60] = tested on: T47D; experiment: Antiproliferative activity against human T47D cells by SRB assay; type: functional; summary of the method: as §3

What does the source list for `O=C(/C=C/c1ccc(CN(CCO)CCc2c[nH]c3ccccc23)cc1)NO` [DACINOSTAT]?
GI50 [1]: 1530 nM; LC50 [2]: > 100000 nM; LC50 [3]: > 100000 nM; GI50 [4]: 619 nM; GI50 [5]: 2260 nM; LC50 [6]: 6910 nM; GI50 [7]: 495 nM; GI50 [8]: 450 nM; LC50 [9]: 85600 nM; GI50 [10]: 260 nM; LC50 [11]: > 100000 nM; GI50 [12]: 379 nM; GI50 [13]: 2990 nM; GI50 [14]: 566 nM; LC50 [15]: 51000 nM; LC50 [16]: > 100000 nM; LC50 [17]: 52800 nM; GI50 [18]: 965 nM; LC50 [19]: 28800 nM; GI50 [20]: 1040 nM; GI50 [21]: 1300 nM; GI50 [22]: 3210 nM; GI50 [23]: 580 nM; LC50 [24]: 50400 nM; GI50 [25]: 2380 nM; LC50 [26]: > 100000 nM; GI50 [27]: 1410 nM; GI50 [28]: 187 nM; GI50 [29]: 524 nM; LC50 [30]: 81300 nM; GI50 [31]: 849 nM; LC50 [32]: 57100 nM; LC50 [33]: 38900 nM; LC50 [34]: > 100000 nM; LC50 [35]: > 100000 nM; GI50 [36]: 318 nM; GI50 [37]: 1090 nM; GI50 [38]: 1500 nM; GI50 [39]: 1080 nM; LC50 [40]: 5820 nM; GI50 [41]: 1530 nM; GI50 [42]: < 10 nM; GI50 [43]: 537 nM; LC50 [44]: > 100000 nM; LC50 [45]: 94600 nM; GI50 [46]: 619 nM; LC50 [47]: 5790 nM; GI50 [48]: 347 nM; LC50 [49]: > 100000 nM; LC50 [50]: > 100000 nM; LC50 [51]: 15300 nM; LC50 [52]: > 100000 nM; LC50 [53]: > 100000 nM; GI50 [54]: 251 nM; LC50 [55]: > 100000 nM; LC50 [56]: 86900 nM; GI50 [57]: 700 nM; LC50 [58]: 44800 nM; GI50 [59]: 199 nM; GI50 [60]: 444 nM

— ChEMBL document CHEMBL1806473, “Structure-based optimization of click-based histone deacetylase inhibitors” (Eur J Med Chem, 2011)
